# The source made the active and inactive calls. The rule behind the calls is not given here.
# Assays:
# [1] = tested on: Plasmodium yoelii; assay: Antimalarial activity against Plasmodium yoelii YM infected in BALB/c mouse assessed reduction in parasitemia at 10 mg/kg/day, sc for 4 days by Giemsa-staining based microscopic analysis; format: functional, organism-based
# How it was run: (§1)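 P. yoelii-infected mice, n=3 per group. Subcutaneous injection once daily for 4 days starting at 96 h post infection. Parasitemia followed on blood-smear microscopy, with inhibition measured at 24 h post treatment. Cure time taken as the minimum period to cure all mice; survival recorded at 40 days. DMSO controls included.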
# [2] = tested on: Plasmodium falciparum; assay: Non-competitive inhibition of Plasmodium falciparum NDH2 expressed in Escherichia coli BL21 up to 50 nM by spectrophotometric analysis
# [3] = tested on: Plasmodium yoelii; assay: Antimalarial activity against Plasmodium yoelii YM infected in BALB/c mouse assessed as time duration for parasite cure at 10 mg/kg, sc administered BID for 4 days starting at 96 hrs post infection, 8 hrs apart by Giemsa-staining based microscopic analysis; format: functional
# How it was run: (§2)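 P. yoelii-infected mice, n=3 per group. Subcutaneous injection twice daily, 8 h apart, for 4 days starting at 96 h post infection. Growth inhibition read from blood smears at 24 h post treatment. Cure time taken as the minimum period to cure all mice in the group. DMSO controls included.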
# [4] = Inhibition of Plasmodium falciparum NDH2 N92R/S497R double mutant expressed in Escherichia coli DH5alpha competent cells using NADH and ubiquinone-1 as substrate by spectrophotometric analysis
# How it was run: (§3)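 Recombinant PfNDH2 point or double mutants assayed spectrophotometrically at 25 °C. Buffer: 50 mM MOPS pH 7.0, 150 mM NaCl, 1 mM EDTA, 0.01% Triton X-100. Substrates 50 µM NADH and 30 µM ubiquinone-1, with 0.5 nM enzyme and selected inhibitor concentrations.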
# [5] = Inhibition of Plasmodium falciparum NDH2 S497R mutant expressed in Escherichia coli DH5alpha competent cells using NADH and ubiquinone-1 as substrate by spectrophotometric analysis; how it was run: as §3
# [6] = tested on: Plasmodium yoelii; assay: Antimalarial activity against Plasmodium yoelii YM infected in BALB/c mouse assessed as parasite growth inhibition at 90 mg/kg, sc administered BID for 4 days starting at 96 hrs post infection, 8 hrs apart by Giemsa-staining based microscopic analysis; format: functional; conditions: read-out: GI; how it was run: as §2
# [7] = tested on: HeLa; assay: Cytotoxicity against human HeLa cells assessed as reduction in cell viability up to 2 uM after 48 hrs by MTT assay; format: cell-based
# How it was run: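 HeLa cell viability measured by MTT assay with compound at concentrations up to 2 µM.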
# [8] = tested on: Plasmodium falciparum; assay: Antimalarial activity against chloroquine-resistant asexual blood stage Plasmodium falciparum GB4 after 72 hrs by SYBR green-based fluorometric analysis; format: functional; conditions: GB4, 72 h
# How it was run: (§4)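 Mid-ring-stage cultures (~6-10 h post-invasion) at 1% parasitemia and 2% hematocrit, in triplicate. Twofold serial dilutions from a top concentration of 100 nM. Incubated 72 h at 37 °C under 5% CO2/5% O2/90% N2. Lysis buffer containing 5×SYBR Green I added, 20 min in the dark, fluorescence read at ex 485/em 538 nm. EC50 derived.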
# [9] = tested on: Plasmodium yoelii; assay: Antimalarial activity against Plasmodium yoelii YM infected in BALB/c mouse assessed as parasite growth inhibition at 10 mg/kg, sc administered QD for 4 days starting at 96 hrs post infection by Giemsa-staining based microscopic analysis; format: functional; conditions: read-out: GI; how it was run: as §1
# [10] = tested on: Plasmodium falciparum; assay: Antimalarial activity against chloroquine/quinine/sulfadoxine-pyrimethamine/amodiaquine-resistant asexual blood stage Plasmodium falciparum Dd2 after 72 hrs by SYBR green-based fluorometric analysis; format: functional; conditions: Dd2, 72 h; how it was run: as §4
# [11] = tested on: Plasmodium yoelii; assay: Antimalarial activity against Plasmodium yoelii YM infected in BALB/c mouse assessed as mouse survival at 10 mg/kg, sc administered BID for 4 days starting at 96 hrs post infection, 8 hrs apart by Giemsa-staining based microscopic analysis; format: functional
# How it was run: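 Mice inoculated with 1×106 P. yoelii parasites. Subcutaneous dosing for 4 days starting 96 h post infection, given once daily or twice daily 8 h apart. Parasitemia followed on Giemsa-stained blood smears. Survival recorded at 40 days post infection; groups of n=3. DMSO-only mice served as untreated controls.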
# [12] = tested on: Plasmodium yoelii; assay: Antimalarial activity against Plasmodium yoelii YM infected in BALB/c mouse assessed as time duration for parasite cure at 30 mg/kg, sc administered BID for 4 days starting at 96 hrs post infection, 8 hrs apart by Giemsa-staining based microscopic analysis; format: functional; how it was run: as §2
# [13] = tested on: Plasmodium falciparum; assay: Synergistic antimalarial activity against Plasmodium falciparum in presence of dihydroartemisinin; format: functional
# How it was run: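 In vitro drug interaction analyses with other antimalarials against P. falciparum. Experiments repeated three times; error bars s.e.m.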
# [14] = Inhibition of Plasmodium falciparum NDH2 N92R mutant expressed in Escherichia coli DH5alpha competent cells using NADH and ubiquinone-1 as substrate by spectrophotometric analysis; how it was run: as §3
# [15] = tested on: Plasmodium yoelii; assay: Antimalarial activity against Plasmodium yoelii YM infected in BALB/c mouse assessed as parasite growth inhibition at 5 mg/kg, sc administered QD for 4 days starting at 2 hrs post infection by Giemsa-staining based microscopic analysis; format: functional; conditions: read-out: GI
# How it was run: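 P. yoelii-infected mice, n=3 per group. Subcutaneous injection once daily for 4 days starting at 2 h post infection. Growth inhibition determined at 24 h post treatment by blood-smear microscopy. Cure time taken as the minimum period to cure all mice in the group.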
# [16] = tested on: Plasmodium falciparum; assay: Antimalarial activity against sulfadoxine-pyrimethamine/mefloquine resistant asexual blood stage Plasmodium falciparum CP286 after 72 hrs by SYBR green-based fluorometric analysis; format: functional; conditions: CP286, 72 h; how it was run: as §4
# [17] = tested on: Plasmodium falciparum; assay: Antimalarial activity against Plasmodium falciparum 3D7 assessed as alteration of parasite morphology at 10 times EC50 dosed at ring stage […] by Giemsa staining-based light microscopic analysis; format: functional, organism-based
# [18] = Inhibition of Plasmodium falciparum wild type NDH2 expressed in Escherichia coli BL21 using NADH and ubiquinone-1 as substrate by spectrophotometric analysis
# How it was run: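 Recombinant PfNDH2 activity measured spectrophotometrically at 25 °C. Buffer: 50 mM MOPS pH 7.0, 150 mM NaCl, 1 mM EDTA, 0.01% Triton X-100. Substrates 50 µM NADH and 30 µM ubiquinone-1, with 0.5 nM enzyme and selected inhibitor concentrations.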
# [19] = tested on: Plasmodium yoelii; assay: Antimalarial activity against Plasmodium yoelii YM infected in BALB/c mouse assessed as time duration for parasite cure at 90 mg/kg, sc administered BID for 4 days starting at 96 hrs post infection, 8 hrs apart by Giemsa-staining based microscopic analysis; format: functional; how it was run: as §2
# [20] = tested on: Plasmodium falciparum; assay: Antimalarial activity against chloroquine/quinine-resistant asexual blood stage Plasmodium falciparum S35 after 72 hrs by SYBR green-based fluorometric analysis; format: functional; conditions: S35, 72 h; how it was run: as §4
# [21] = tested on: Plasmodium falciparum; assay: Antimalarial activity against dihydroartemisinin-resistant asexual blood stage Plasmodium falciparum 803 assessed as reduction in parasite recrudescence at 10 times EC50 for 72 hrs measured after 28 days post invasion by Giemsa staining-based light microscopic analysis; format: functional
# How it was run: (§5)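 Parasite cultures exposed for 72 h to 10× EC50 of inhibitor. Drug then removed and cultures maintained for 28 days post treatment. Recrudescence monitored by microscopy.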
# [22] = tested on: Plasmodium falciparum; assay: Antimalarial activity against […] asexual blood stage Plasmodium falciparum 3D7 assessed as reduction in parasite recrudescence at 10 times EC50 for 72 hrs measured after 28 days post invasion by Giemsa staining-based light microscopic analysis; format: functional; how it was run: as §5
compound,measurement,setting,value
Cc1c(-c2ccc(Cc3ccc(OC(F)(F)F)cc3)cc2)[nH]c2cccc(F)c2c1=O,Activity,[1],Active
same,inhibition,[2],Active
same,Time,[3],16 days
same,IC50,[4],123 nM
same,IC50,[5],17.1 nM
same,inhibition in vivo at 90 mg/kg,[6],100%
same,Activity,[7],Non-Toxic
same,EC50,[8],8.16 nM
same,inhibition in vivo at 10 mg/kg,[9],98.4%
same,EC50,[10],3.83 nM
same,survival at 10 mg/kg,[11],100%
same,Time,[12],4 days
same,fractional inhibitory concentration index (FICI),[13],0.56
same,IC50,[14],16.7 nM
same,inhibition in vivo at 5 mg/kg,[15],100%
same,EC50,[16],9.58 nM
same,Activity,[17],Active
same,IC50,[18],3.73 nM
same,Time,[19],4 days
same,EC50,[20],5.48 nM
same,Activity,[21],Active
same,Activity,[22],Active

# From ChEMBL document CHEMBL4007417, “Target Elucidation by Cocrystal Structures of NADH-Ubiquinone Oxidoreductase of Plasmodium falciparum (PfNDH2) with Small Molecule To Eliminate Drug-Resistant Malaria” (J Med Chem, 2017)
